From PubChem
Hits are enriched below; roughly 2.5% of the tested compounds scored in any of these assays.
MEKK3 PB1 HTS = MEKK3-MEK5 PB1 interaction, increase or decrease; Q99759; bead-based flow cytometry, Alexa488-MEK5 binding to MEKK3; actives lie on both sides; 0 = blocked by unlabeled MEK5, 100 = vehicle; binding response (% of control), % at 10 µM; 290,000 compounds, 1.4% hits; AID 1529;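 active = binding response more than 3 SD above or below the average of its plate-row segment, actives on both sides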;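 also: Alexa488 bead fluorescence after subtracting the streptavidin-only scavenger bead signal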
ABCG2 inh = blocks JC-1 efflux by human ABCG2 transporter; AID 1325; 190,000 compounds, 0.1% hits; inhibition, % at 6.6 µM; IgMXP3 cells, flow cytometry; Q9UNQ0;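 active = inhibition above 80%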;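 also: 0% = DMSO and 100% = nicardipine control wells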
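Assay system – ABCG2 IgMXP3 and barcoded ABCB1 CCRF-Adr cell mix · Input – 3 million cells/mL in well · Reagent – JC-1 fluorescent substrate · Compound – single test compound dose, 6.6 µM final · Timing – 10 min exposure at 25 °C with rotation, no wash · Detection – flow cytometry of retained JC-1 fluorescence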
Efflux pump mplx = inhibitors of Candida antifungal efflux pumps expressed in yeast | S. cerevisiae Candida pump triplex, Nile Red efflux | inhibition, % at 10 µM | 330,000 compounds, 0.44% hits | AID 485275;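 active = plate passing quality check with inhibition over a set limit, or well fluorescence over plate mean plus 4 SD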;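 also: Nile Red retained in pooled yeast measured as flow cytometry median fluorescence; 0% = buffer negative control and 100% = Enniatin B positive control; higher means more Nile Red kept so more efflux inhibition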
ABCB1 block = blocks JC-1 efflux by human ABCB1 transporter; P08183; CCRF-Adr cells, flow cytometry; inhibition, % at 6.6 µM; 190,000 compounds, 0.067% hits; AID 1326; in the data active = inhibition above about 40%;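 also: 0% = vehicle and 100% = reference inhibitor; higher value means more JC-1 retained so stronger ABCB1 efflux block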
Target sequence (P08183 whole entry, looked up): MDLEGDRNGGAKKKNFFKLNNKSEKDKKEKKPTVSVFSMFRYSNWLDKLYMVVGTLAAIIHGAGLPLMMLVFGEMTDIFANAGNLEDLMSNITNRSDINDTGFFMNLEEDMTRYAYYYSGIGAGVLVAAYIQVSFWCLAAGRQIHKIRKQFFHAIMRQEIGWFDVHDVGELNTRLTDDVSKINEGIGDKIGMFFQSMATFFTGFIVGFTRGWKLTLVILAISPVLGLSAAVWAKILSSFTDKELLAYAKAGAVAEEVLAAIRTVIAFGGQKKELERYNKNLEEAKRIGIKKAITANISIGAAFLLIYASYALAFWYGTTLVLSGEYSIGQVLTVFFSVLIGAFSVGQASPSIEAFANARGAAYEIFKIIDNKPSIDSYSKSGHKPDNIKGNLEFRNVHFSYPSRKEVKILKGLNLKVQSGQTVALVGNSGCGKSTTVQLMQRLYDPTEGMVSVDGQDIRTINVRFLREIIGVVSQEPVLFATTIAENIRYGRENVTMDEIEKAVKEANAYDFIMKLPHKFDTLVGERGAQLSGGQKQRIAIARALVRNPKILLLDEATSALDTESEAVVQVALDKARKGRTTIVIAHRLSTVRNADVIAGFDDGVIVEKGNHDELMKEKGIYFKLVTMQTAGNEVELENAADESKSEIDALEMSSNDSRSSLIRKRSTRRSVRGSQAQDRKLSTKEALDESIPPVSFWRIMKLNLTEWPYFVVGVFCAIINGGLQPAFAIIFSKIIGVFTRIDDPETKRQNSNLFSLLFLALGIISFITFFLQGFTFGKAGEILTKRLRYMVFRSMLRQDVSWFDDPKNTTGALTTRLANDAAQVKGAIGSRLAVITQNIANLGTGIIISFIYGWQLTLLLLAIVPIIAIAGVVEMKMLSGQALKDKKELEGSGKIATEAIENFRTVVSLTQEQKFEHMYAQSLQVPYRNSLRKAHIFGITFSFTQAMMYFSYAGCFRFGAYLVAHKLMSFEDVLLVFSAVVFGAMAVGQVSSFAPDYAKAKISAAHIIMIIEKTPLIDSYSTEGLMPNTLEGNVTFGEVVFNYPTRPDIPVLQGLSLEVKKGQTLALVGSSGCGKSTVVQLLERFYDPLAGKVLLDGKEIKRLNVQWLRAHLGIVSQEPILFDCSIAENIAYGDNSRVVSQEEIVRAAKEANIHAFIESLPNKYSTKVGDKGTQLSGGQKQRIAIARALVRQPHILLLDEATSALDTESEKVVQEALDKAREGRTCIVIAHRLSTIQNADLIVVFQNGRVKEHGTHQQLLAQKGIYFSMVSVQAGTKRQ
MEKK2mut PB1 HTS = signal of MEK5 binding to mutant human MEKK2 PB1 domain; 290,000 compounds, 0.35% hits; bead flow cytometry, Alexa488-MEK5 binding to MEKK2 mutant; percent response, % at 10 µM; in the data active = percent response above about 24%, passing the limit was not always enough
MEKK2 WT-MEK5 = raises or lowers MEK5 binding to wildtype human MEKK2 PB1 domain; Q9Y2U5; bead flow cytometry, Alexa488-MEK5 binding to MEKK2 WT; actives lie on both sides; binding response (% of control), % at 10 µM; 290,000 compounds, 1.1% hits; AID 1531; in the data active = binding response below about 67% or above about 130%
MEKK2wt confirm = raises or lowers MEK5 binding to wildtype human MEKK2, retest | binding response (% of control), % at 10 µM | shares compounds with MEKK3 PB1 HTS | 5,900 compounds, 2.4% hits | AID 1892 | bead flow cytometry, Alexa488-MEK5 binding to MEKK2 WT; actives lie on both sides; in the data active = binding response below about 16% or above about 210%; inactive = in between
MEKK2mut confirm = signal of MEK5 binding to mutant human MEKK2, retest. shares compounds with MEKK3 PB1 HTS. bead flow cytometry, Alexa488-MEK5 binding to MEKK2 mutant. percent response, % at 10 µM. 5,900 compounds, 2% hits; in the data active = percent response mostly above about 71%, no sharp cut-off; inactive = mostly below about 38%;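 also: higher means compound restores mutant binding toward wildtype level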
MEKK3-MEK5 inh = MEKK3-MEK5 PB1 inhibition, single concentration confirmation; 5,900 compounds, 1.8% hits; shares compounds with MEKK3 PB1 HTS; AID 1894; binding response (% of control), % at 10 µM; bead flow cytometry, Alexa488-MEK5 binding to MEKK3; active compounds read low;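 active = binding response below 72% of control, or above a set upper limit, though filed actives all read lower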;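 also: 100% = DMSO only wells and 0% = binding blocked by excess unlabeled MEK5; lower values mean stronger disruption of MEK5 binding to MEKK3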
* = called active by the depositor; . = no result given; [ ] = another dose, or the depositor's remark.

SMILES | MEKK3 PB1 HTS | ABCG2 inh | Efflux pump mplx | ABCB1 block | MEKK2mut PB1 HTS | MEKK2 WT-MEK5 | MEKK2wt confirm | MEKK2mut confirm | MEKK3-MEK5 inh
Cc1cc(OC(=O)c2ccco2)c2c3c(c(=O)oc2c1)CCCC3 | 102 | 1 | 0 | 1 | -2 | 101 | . | . | .
O=C1C2CCCN2C(c2cccnc2)N1c1nccs1 (configuration not stated) | . | 0 | 0 | 0 | . | . | . | . | .
CCC(C)N1C(=O)/C(=C\c2ccc(N3CCCCCC3)cc2)C(=O)NC1=S (configuration not stated) | 88 | -2 | 0 | 0 | 51* | 64 | . | . | .
COc1ccc(N2C(=O)/C(=C/c3cc(C)n(-c4ccc(C)cn4)c3C)C(=O)NC2=S)c(OC)c1 | 51 | -2 | 0 | 0 | -20 | 33*[inhibitor] | 85 | -5 | 98
CCCCCSc1cc(OC)c(CCN)cc1OC | 107 | 2 | 0 | -1 | 14 | 127 | . | . | .
COC(=O)C1=C(c2cc3ccccc3s2)C[C@@H]2CC[C@H]1N2C(=O)NC1CCCCC1 | 106 | . | 0 | . | 2 | 106 | . | . | .
C[n+]1c(-c2ccccc2)cc(CCCCc2cc(-c3ccccc3)[n+](C)c(-c3ccccc3)c2)cc1-c1ccccc1 | 108 | 3 | 0 | 1 | 56* | 9.0*[inhibitor] | . | . | .
COC(=O)C1=C(c2ccc(-c3ccccc3)c(F)c2)C[C@@H]2CC[C@H]1N2C(=O)N1CCCC1 | . | . | 0 | . | . | . | . | . | .
COc1ccc(CC(C)NC2CCCCCC2)cc1 (configuration not stated) | 98 | . | 0 | . | 0 | 101 | . | . | .
CC1=Nc2ccccc2/C1=C/c1c(O)[nH]c(=O)[nH]c1=O | 98 | . | 0 | . | 2 | 99 | . | . | .
CCc1ccc(OCC(=O)N2CCN(Cc3ccc4c(c3)OCO4)CC2)cc1 | 94 | 3 | 0 | 1 | -3 | 95 | . | . | .
CC[C@@H](CO)C1CC2NC3CC4(c5ccccc5N(C)[C@@H]24)C(O)C31 (some centres not stated) | 103 | . | 0 | . | 1 | 109 | . | . | .
CCCCn1c(O)c(/C=N/N2CCOCC2)c(=O)[nH]c1=S | 103 | . | 0 | . | 5 | 99 | . | . | .
Cc1cc(OCCN2CC2)c2ccccc2n1 | 93 | . | 0 | . | 15 | 141* | 172 | 51 | 110
Oc1ccc(Br)cc1CN1CCN(c2ccccc2)CC1 | 100 | -1 | 0 | 0 | 0 | 100 | . | . | .
COc1ccc2c(c1OC)C(=O)OC2c1c(O)n(Cc2ccc(F)cc2)c(=O)[nH]c1=O (configuration not stated) | 85 | -11 | 0 | 0 | -6 | 92 | . | . | .
O=C(c1cc(C(=O)NCc2ccc(Cl)cc2)c(=O)n(Cc2ccc(Cl)cc2)c1)c1cc(F)ccc1O | 134* | -1 | 0 | 0 | 0 | 107 | 97 | -9 | 103
O=C1OCCC1NC1=NCCC1 (configuration not stated) | 109 | 0 | 0 | 0 | 4 | 109 | . | . | .
COc1ccc(N2CCN(CCCN)CC2)cc1 | 104 | . | 0 | . | 23 | 152* | 162 | 34 | 108
COc1ccc(CN2CC3CC(C2)c2cccc(=O)n2C3)cc1OC (configuration not stated) | 93 | 0 | 0 | 0 | 9 | 106 | . | . | .
Cc1ccc(C(=O)N[C@@H](C)CN2C3=NC[C@@H](Cc4ccccc4)N3C[C@H]2Cc2ccc(O)cc2)cc1Br | 108 | 1 | 0 | 1 | 103* | 248* | 159 | 61 | 107
OCCNc1c2c(nc3ccccc13)CCCC2 | 0.0*[inhibitor] | -1 | 0 | 0 | -42 | 0.0*[inhibitor] | 104 | -2 | 104
O=[N+]([O-])c1cnc[nH]1 | . | . | 0 | . | . | . | . | . | .
COC(=O)C1=CO[C@@H](C)[C@H]2CN3CC[C@]4(C(=O)Nc5ccccc54)[C@@H]3C[C@H]12 | 95 | . | 0 | . | -4 | -8.0* | . | . | .
O=C(N/N=C/c1c(O)n(CCC2=CCCCC2)c(=S)[nH]c1=O)c1ccccc1 | 154* | 2 | 0 | 0 | 0 | 108 | 99 | -2 | 104
SMILES | MEKK3 PB1 HTS | ABCG2 inh | Efflux pump mplx | ABCB1 block | MEKK2mut PB1 HTS | MEKK2 WT-MEK5 | MEKK2wt confirm | MEKK2mut confirm | MEKK3-MEK5 inh
Nc1c(C(=O)NCc2ccco2)c2nc3ccccc3nc2n1CCN1CCCCC1 | 122* | 19 | 0 | 2 | 29* | 146* | 139 | 16 | 105
COc1ccc(OC)c(N2C(=O)/C(=C/c3ccco3)C(=O)NC2=S)c1 | 85 | . | 0 | . | -25 | 66*[inhibitor] | 98 | 2 | 100
COc1ccc(-c2cc(-c3ccccc3)[n+](C)c(-c3ccccc3)c2)cc1 | 103 | 0 | 0 | 0 | -1 | 99 | . | . | .
c1ccc(-c2[nH]c[n+](CC3CO3)c2-c2ccccc2)cc1 (configuration not stated) | 104 | 19 | 0 | 1 | 40 | 152* | 110 | 0 | 100
C=C(C=O)C[C@@H]1C[C@H](O)C2OC3C[C@]4(C)OC5/C=C\CC6OC7C(CC=CCC6OC5CCCC4OC3CC2O1)OC1CC2OC3CC(=O)OC3C[C@@H](C)C[C@@]2(C)OC1C[C@@H]7C (some centres not stated) | 94 | . | 50* | . | -7 | 87 | . | . | .
O=c1[nH]c(=S)n(CCC2=CCCCC2)c(O)c1C=NCc1cccnc1 | 102 | 7 | 0 | 2 | 3 | 99 | . | . | .
O=C1NC(=O)N(Cc2ccccc2)C(=O)/C1=C/N1CCCc2ccccc21 | 140* | 66 | 0 | 21 | 0 | 107 | 89 | 2 | 94
COc1ccc(CNC(C)Cc2cccs2)cc1 (configuration not stated) | 95 | -1 | 0 | 0 | -4 | 96 | . | . | .
COc1ccc2[nH]cc(CCN)c2c1 | 91 | 2 | 0 | 0 | 14 | 152* | 111 | 12 | 99
COC(=O)CC1=C(C(=O)OC)C2(C(=O)Nc3c(C)cccc32)C(C#N)=C(N)O1 (configuration not stated) | 96 | 0 | 0 | 0 | -4 | 95 | . | . | .
Cc1cc(OC(=O)c2cccs2)c2c3c(c(=O)oc2c1)CCCC3 | 151* | 10 | 0 | 1 | 0 | 108 | 100 | -3 | 101
CCCCCCn1c(O)c(C=Nc2ccccc2N2CCOCC2)c(=O)[nH]c1=S | 101 | . | 0 | . | 24 | 29* | . | . | .
COc1ccc(CNCCc2c[nH]c3ccccc23)c(OC)c1OC | 105 | . | 0 | . | 8 | 118 | . | . | .
